Compound activity: PubChem BioAssay, several laboratories
ERp5 block: blocks human ERp5 reductase activity on insulin. Q15084. ERp5 insulin aggregation, absorbance 650 nm, 90 min. inhibition, % at 9.99 µM. 350,000 tested, 0.05% active. AID 651711;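 active = mean replicate inhibition above about 25%, with every replicate also reaching it, limit read from the data, passing the limit was not always enough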
TbMetRS inhib: Trypanosoma brucei MetRS inhibition; purified T. brucei MetRS, ATP depletion, Kinase-Glo luminescence; inhibition, % at 11.9 µM; 360,000 tested, 0.4% active;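 active = inhibition above a per-plate cutoff of the control wells' mean inhibition plus 3 SD, cut at about 5.5% in these data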
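Measured by: Kinase-Glo luciferase luminescence reporting remaining unconsumed ATP. Material: purified T. brucei MetRS enzyme. Doses: 11.9 µM compound single dose, 0.9% DMSO. Medium: HEPES buffer containing pyrophosphatase, BSA, spermine, DTT. Times: 15 min preincubation, 2 h reaction, all 25 °C. Reagent: methionine, ATP and bulk E. coli tRNA.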
PDI turbidity: blocks human protein disulfide isomerase activity | P07237 | PDI insulin aggregation turbidity, A650, 90 min | inhibition, % at 10 µM | 350,000 tested, 0.052% active | AID 588391;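 active = mean inhibition across replicates of 30% or more, whatever share of single replicates reach that level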
Target sequence (P07237 whole entry, looked up): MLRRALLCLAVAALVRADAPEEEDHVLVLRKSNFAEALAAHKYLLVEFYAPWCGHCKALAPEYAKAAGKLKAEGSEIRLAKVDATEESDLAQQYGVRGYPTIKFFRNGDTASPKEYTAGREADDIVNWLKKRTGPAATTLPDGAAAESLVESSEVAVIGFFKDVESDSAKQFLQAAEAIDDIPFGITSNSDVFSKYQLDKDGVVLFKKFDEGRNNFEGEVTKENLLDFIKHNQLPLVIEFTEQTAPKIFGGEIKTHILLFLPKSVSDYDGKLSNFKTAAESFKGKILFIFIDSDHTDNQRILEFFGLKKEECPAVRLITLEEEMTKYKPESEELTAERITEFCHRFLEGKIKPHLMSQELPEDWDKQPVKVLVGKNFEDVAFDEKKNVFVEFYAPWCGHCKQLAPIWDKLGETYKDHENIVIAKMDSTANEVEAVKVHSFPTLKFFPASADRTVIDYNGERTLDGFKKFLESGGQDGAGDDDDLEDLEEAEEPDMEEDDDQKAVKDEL
Large screens that a line does not name were inactive. The list is not random: actives were taken first. Their share in the collection is about 0.4%.

O=c1c(O[C@@H]2O[C@H](CO)[C@@H](O)[C@H](O)[C@H]2O)c(-c2ccc(O)cc2)oc2cc(O)cc(O)c12	PDI turbidity 37 (no result: ERp5 block)
O=S(=O)(c1ccc(F)cc1)N1CCN(Cc2cc3c(cc2Br)OCCO3)CC1	none
C[C@@H]1CCCCO[C@@H](CN(C)C(=O)Nc2ccc(F)cc2)[C@@H](C)CN([C@H](C)CO)C(=O)c2cc(NC(=O)CCCN(C)C)ccc2O1	none (no result: TbMetRS inhib, PDI turbidity)
C#CCOCCOCCOCCNc1nc(N2CCN(C(=O)[C@H](CCCCN)n3cc(CCCC)nn3)CC2)nc(N2CCN(C(=O)[C@H](Cc3ccc(O)cc3)n3cc(CCO)nn3)CC2)n1	PDI turbidity 129 (no result: ERp5 block)
C[C@H](CO)N1C[C@H](C)[C@@H](CN(C)Cc2ccc(C(F)(F)F)cc2)Oc2ccc(NC(=O)CCC(F)(F)F)cc2CC1=O	none (no result: TbMetRS inhib, PDI turbidity)
COc1ccc(-c2cn(CC[C@@H]3CC[C@@H](NC(=O)NC(C)C)[C@H](CO)O3)nn2)cc1	none (no result: TbMetRS inhib, PDI turbidity)
CC(=O)OC[C@H]1O[C@@H](Oc2cc(O)cc3oc(-c4ccc(O)cc4)cc(=O)c23)[C@H](O[C@@H]2O[C@@H](C)[C@H](O)[C@@H](O)[C@H]2O)[C@@H](O)[C@@H]1O	PDI turbidity 39
COc1cc(/C=C/C=C2/CC/C(=C/C=C/c3ccc(O)c(OC)c3)C2=O)ccc1O	PDI turbidity 39
O=C(Oc1ccc(O)cc1)C12CC3CC(CC(C3)C1)C2	PDI turbidity 65
Cc1cc2occ(CC(=O)NNC(=O)c3ccccc3)c2cc1C	ERp5 block 66
Cc1[nH]c2ccccc2c(=O)c1CN1CCCCC1	none (no result: ERp5 block)
CN(CC(=O)Nc1cccc(F)c1)C(=O)c1ccc2c(c1)NC(=O)CS2	none
C#CCOCCOCCOCCNc1nc(N2CCN(C(=O)[C@H](CCC(=O)O)n3cc(C(N)CC(C)C)nn3)CC2)nc(N2CCN(C(=O)[C@H](Cc3cc4ccccc4[nH]3)n3cc(C(N)CC(C)C)nn3)CC2)n1 (some centres not stated)	PDI turbidity 36 (no result: ERp5 block)
O=C(C[C@@H]1CC[C@H](NC(=O)NC2CCCCC2)[C@H](CO)O1)NCc1ccc(Cl)cc1	none (no result: TbMetRS inhib, PDI turbidity)
O=C(CN1CCNC(=O)C1)NCCc1ccc(Cl)cc1Cl	none
COc1ccc(-c2ccc3c(c2)O[C@@H](CN(C)C)[C@@H](C)CN([C@H](C)CO)S3(=O)=O)cc1	none (no result: TbMetRS inhib, PDI turbidity)
NS(=O)(=O)c1ccc(CCNC(=O)c2cc(=O)[nH]c3ccccc23)cc1	none
CSc1ccc(/C=N/NC(=O)CNc2cccc3ccccc23)cc1	none
C[C@]12CCC3C4(C=CC5(C=C4C(=O)c4ccc(F)c(F)c4)C[C@@H](O)CC[C@]35C)C1CC[C@@]2(O)CN1CCC(C(N)=O)CC1 (some centres not stated)	none (no result: TbMetRS inhib, PDI turbidity)
O=C(/C=C/c1ccc(Cl)cc1Cl)NCc1ccncc1	TbMetRS inhib 8.9
C=CCNc1ncnc2c1ncn2[C@H]1CN(Cc2cccc3ccccc23)C[C@@H](CO)O1	PDI turbidity 39
COc1ccccc1C#Cc1cnc2c(c1)C(=O)N([C@H](C)CO)C[C@@H](C)[C@@H](CN(C)C(C)=O)O2	none (no result: TbMetRS inhib, PDI turbidity)
Cc1noc(C)c1S(=O)(=O)Nc1cccc2c1O[C@@H](CN(C)S(=O)(=O)c1cccs1)[C@@H](C)CN([C@H](C)CO)C2=O	none (no result: TbMetRS inhib, PDI turbidity)
Cn1cc(S(=O)(=O)NC[C@H]2O[C@@H](n3cnc4c(N)ncnc43)[C@H](O)[C@@H]2O)cn1	none
COc1ccc2c3c([nH]c2c1)[C@H](CO)N(C(=O)c1ccc(F)cc1)CC31CCN(C(=O)Nc2cccc(F)c2)CC1	ERp5 block 66 (no result: TbMetRS inhib, PDI turbidity)
CCOC(=O)c1c(CN(C)C)n(-c2ccc(C)cc2)c2cc(Br)c(O)cc12	PDI turbidity 49 (no result: ERp5 block)
Cc1noc(C)c1S(=O)(=O)Nc1ccc2c(c1)C(=O)N([C@@H](C)CO)C[C@H](C)[C@@H](CN(C)Cc1ccccc1)OCCCC[C@H](C)O2	none (no result: TbMetRS inhib, PDI turbidity)
O=C(Nc1ccc(Cl)cc1)c1ccc(-n2cccn2)c([N+](=O)[O-])c1	none (no result: ERp5 block)
O=C1CC(SCCc2nc3ccccc3[nH]2)C(=O)N1c1ccc(Cl)cc1 (configuration not stated)	TbMetRS inhib 21 (no result: ERp5 block)
O=C(Nc1cccc(F)c1)N1C[C@@H]2[C@H](c3ccccc31)[C@H](CO)N2C(=O)C1CCOCC1	none (no result: TbMetRS inhib, PDI turbidity)
CO[C@@H]1CN(C)C(=O)c2ccc(NC(=O)NC(C)C)cc2OC[C@H](C)N(CCC(F)(F)F)C[C@@H]1C	none (no result: TbMetRS inhib, PDI turbidity)
CN(C)C(=O)C[C@@H]1CC[C@H]2[C@H](COc3ccc(NC(=O)C4CCOCC4)cc3C(=O)N2C)O1	none (no result: TbMetRS inhib, PDI turbidity)
C[C@@H]1O[C@@H](OC[C@H]2O[C@@H](Oc3c(-c4ccc(O)c(O)c4)oc4cc(O)cc(O)c4c3=O)[C@H](O)[C@@H](O)[C@@H]2O)[C@H](O)[C@H](O)[C@H]1O	PDI turbidity 58
CC1(C)CC[C@]2(C(=O)O)CC[C@]3(C)C(=CC[C@@H]4[C@@]5(C)CC[C@H](O[C@@H]6O[C@H](C(=O)O)[C@@H](O)[C@H](O[C@@H]7OC[C@H](O)[C@H](O)[C@H]7O)[C@H]6O)C(C)(C)[C@@H]5CC[C@]43C)[C@@H]2C1	PDI turbidity 88
COc1ccc(CNc2cc(C)ccn2)cc1	none
COc1cc(/C=C2/CC/C(=C/c3ccc(O)c(OC)c3)C2=O)ccc1O	none
COc1ccc(/C=C(\NC(=O)c2ccco2)C(=O)NCCc2nc3ccccc3[nH]2)cc1	none
CCN1[C@@H]2c3ccc(-c4cncnc4)c(=O)n3C[C@@H]2[C@@H](CO)[C@@H]1C(=O)OC	none (no result: TbMetRS inhib, PDI turbidity)
CCN(C(=O)CSc1nc2ccc(C)cc2[nH]1)C1CCS(=O)(=O)C1 (configuration not stated)	none
CCC(=O)N[C@@H]1CC[C@@H](CCNS(=O)(=O)c2ccc(Cl)cc2)O[C@@H]1CO	none (no result: TbMetRS inhib, PDI turbidity)
COc1cccc(NC(=O)C[C@H]2CC[C@H]3[C@H](COc4ccc(NC(=O)C5CCC5)cc4C(=O)N3C)O2)c1	none (no result: TbMetRS inhib, PDI turbidity)
O=C(CSc1nc2ccccc2[nH]1)N1CCN(c2ccc(F)cc2)CC1	none (no result: ERp5 block)
Oc1ccc(N2CCN(Cc3cc4c(cc3Br)OCCO4)CC2)cc1	PDI turbidity 76
COCCNC(=O)C[C@H]1CC[C@H]2[C@@H](COc3ccc(NC(=O)C4CCCC4)cc3C(=O)N2C)O1	none (no result: TbMetRS inhib, PDI turbidity)
COc1ccc2c3c([nH]c2c1)[C@@H](CO)N(C(=O)c1ccc(F)cc1)CC31CCN(C(=O)Nc2cccc(F)c2)CC1	ERp5 block 63 (no result: TbMetRS inhib, PDI turbidity)
